Here are results for 1 compound from ChEMBL document CHEMBL1250434, “A novel achiral seco-cyclopropylpyrido[e]indolone (CPyI) analog of CC-1065 and the duocarmycins: synthesis, DNA interactions, in vivo anticancer and anti-parasitic evaluation” (Bioorg Med Chem, 2010).

Each structure is given as a SMILES string.

One test concerns L1210. Kind of test: Cytotoxicity against mouse L1210 cells after 3 days by MTT assay. Particulars: L1210, 72 h. The format is functional, cell-based. A digest of the protocol:
(§1)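 Murine tumour cells under continuous drug exposure for 3 days. Growth inhibition measured by MTT assay. IC50 is the concentration inhibiting growth by 50%.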
A general note: Tetrazolium assays rely on reduction of a dye to a coloured formazan, in cell work by metabolically active cells.

Test [1] in a line: Cytotoxicity against mouse B16F0 cells after 3 days by MTT assay. Particulars: B16F0, 72 h. It is filed as functional, cell-based. The procedure, abridged:
as §1

As for `COc1cc2cc(C(=O)Nc3cc(O)c4ccccc4c3CCCl)[nH]c2c(OC)c1OC`, the IC50 with L1210 came to 180 nM; in test [1] it was 150 nM.

The IC50 is the concentration needed to halve the response being measured.
